According to ChEMBL document CHEMBL3616436, “Synthesis, cytotoxicity and antimicrobial activity of thiourea derivatives incorporating 3-(trifluoromethyl)phenyl moiety” (Eur J Med Chem, 2015):
Values after ≈ are worked out from the molar mass of the structure shown. Active and inactive are the calls of the source. The calls are words filed in the database; no cut-off is given here.

How the values were obtained:
[1] = Cytotoxicity against human MT4 cells; format: cell-based
WIL2-NS = experiment: Cytotoxicity against human WIL2-NS cells after 96 hrs by MTT assay; format: functional
Outline: (§1)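 Leukaemia/lymphoma lines seeded at 1×10^5 cells/ml in RPMI-1640 with 10% FCS and penicillin/streptomycin; incubated with serial dilutions at 37°C, 5% CO2; viability by MTT after 96 h; value is concentration reducing proliferation by 50%, with untreated controls undergoing at least three rounds of multiplication.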

Staphylococcus aureus [2] = experiment: Antimicrobial activity against Staphylococcus aureus NCTC 4163 at 400 ug after 18 hrs by disc-diffusion method; format: functional; conditions: NCTC 4163, 18 h, read-out: IZ
Outline: (§2)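 Disc diffusion on Mueller-Hinton II agar per CLSI; 9 mm paper discs loaded with 400 µg compound from DMSO solution, dried, placed on agar; growth inhibition zone diameter read after 18 h at 35°C.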

Micrococcus luteus [3] = experiment: Antimicrobial activity against Micrococcus luteus ATCC 9341 at 400 ug after 18 hrs by disc-diffusion method; format: functional; conditions: ATCC 9341, 18 h, read-out: IZ; outline: as §2
Enterococcus faecalis = experiment: Antimicrobial activity against Enterococcus faecalis ATCC 29212 at 400 ug after 18 hrs by disc-diffusion method; format: functional; outline: as §2
[4] = Antiviral activity against Bovine viral diarrhea virus 1-NADL ATCC VR-534 infected in MDBK cells assessed as protection against virus-induced cytopathogenicity after 3 to 4 days by MTT assay; format: functional, cell-based; conditions: Bovine viral diarrhea virus isolates and strains, ATCC VR-534, MDBK
Outline: (§3)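 Cells seeded in 96-well plates (BHK 5x10^4, MDBK 3x10^4 cells/well), grown overnight to confluence, infected at m.o.i. 0.01 (BHK for Reo-1, MDBK for BVDV); serial compound dilutions in maintenance medium with 0.5% inactivated FBS added after 1 h; viability by MTT after 3–4 days at 37°C; EC50 for 50% protection by linear regression.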

Human alphaherpesvirus 1 = experiment: Antiviral activity against Human herpesvirus 1 KOS ATCC VR-1493 infected in African green monkey Vero 76 cells assessed as reduction of virus-plaque formation after 3 days by crystal violet staining; format: functional, organism-based; conditions: Human alphaherpesvirus 1, KOS ATCC VR1493, Vero, 72 h
Outline: (§4)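 Plaque reduction: Vero-76 at 2x10^5 cells/well grown to confluent monolayers, infected 2 h at 50–100 PFU/well; after removing unadsorbed virus, overlay of D-MEM, 1% inactivated FBS, 0.75% methylcellulose with or without serial compound dilutions; 3 days at 37°C, fixed and stained with crystal violet in 50% ethanol, plaques counted; EC50 by linear regression.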

Staphylococcus aureus [5] = experiment: Antimicrobial activity against Staphylococcus aureus NCTC 4163 after 18 hrs by twofold serial microdilution method; format: functional; conditions: NCTC 4163, 18 h
Bacillus subtilis = experiment: Antimicrobial activity against Bacillus subtilis ATCC 6633 at 400 ug after 18 hrs by disc-diffusion method; format: functional; conditions: ATCC 6633, 18 h, read-out: IZ; outline: as §2
[6] = tested on: Staphylococcus epidermidis; experiment: Antimicrobial activity against Staphylococcus epidermidis ATCC 12228 at 400 ug after 18 hrs by disc-diffusion method; format: functional; conditions: ATCC 12228, 18 h, read-out: IZ; outline: as §2
Staphylococcus aureus [7] = experiment: Antimicrobial activity against Staphylococcus aureus ATCC 6538 at 400 ug after 18 hrs by disc-diffusion method; format: functional; conditions: ATCC 6538, 18 h, read-out: IZ; outline: as §2
Enterococcus hirae = experiment: Antimicrobial activity against Enterococcus hirae ATCC 10541 at 400 ug after 18 hrs by disc-diffusion method; format: functional; outline: as §2
Bacillus cereus = experiment: Antimicrobial activity against Bacillus cereus ATCC 11778 at 400 ug after 18 hrs by disc-diffusion method; format: functional; conditions: ATCC 11778, 18 h, read-out: IZ; outline: as §2
[8] = Cytotoxicity against African green monkey Vero 76 cells assessed as cell viability after 48 to 96 hrs by crystal violet staining; format: cell-based; conditions: chlorocebus sabaeus
Staphylococcus aureus [9] = experiment: Antimicrobial activity against Staphylococcus aureus ATCC 25923 at 400 ug after 18 hrs by disc-diffusion method; format: functional; conditions: ATCC 25923, 18 h, read-out: IZ; outline: as §2
Staphylococcus aureus [10] = experiment: Antimicrobial activity against Staphylococcus aureus ATCC 29213 after 18 hrs by twofold serial microdilution method; format: functional; conditions: ATCC 29213, 18 h
[11] = tested on: Mycobacterium tuberculosis; experiment: Antimycobacterial activity against Mycobacterium tuberculosis H37Rv ATCC 25618; format: functional
Outline: (§5)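 Classical test-tube successive-dilution method in Youmans' modification of Proskauer and Beck liquid medium with 10% bovine serum. Inoculum came from 14-day cultures. DMSO stock was 10 mg/mL, diluted geometrically in medium. Tubes were incubated at 37 °C. Concentrations tested were 3.1, 6.2, 12.5, 25, 50 and 100 µg/ml. MIC is the minimum concentration inhibiting growth relative to compound-free tubes.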

CCRF-CEM = experiment: Cytotoxicity against human CCRF-CEM cells after 96 hrs by MTT assay; format: functional; outline: as §1
[12] = tested on: Staphylococcus epidermidis; experiment: Antimicrobial activity against Staphylococcus epidermidis ATCC 35984 after 18 hrs by twofold serial microdilution method; format: functional; conditions: ATCC 35984, 18 h
[13] = tested on: Mycobacterium tuberculosis; experiment: Antimycobacterial activity against drug-sensitive Mycobacterium tuberculosis Spec. 192; format: functional; outline: as §5
Yellow fever virus = experiment: Antiviral activity against Yellow fever virus 17D infected in BHK cells assessed as protection against virus-induced cytopathogenicity after 3 to 4 days by MTT assay; format: functional, cell-based
[14] = Cytotoxicity against bovine MDBK cells assessed as cell viability after 48 to 96 hrs by MTT assay; format: cell-based, Bos taurus; conditions: cattle
Poliovirus 1 = experiment: Antiviral activity against Poliovirus type 1 ATCC VR-1562 infected in African green monkey Vero 76 cells assessed as reduction of virus-plaque formation after 2 days by crystal violet staining; format: functional, organism-based; conditions: Enterovirus C, ATCC VR-1562, Vero, 48 h
[15] = tested on: Human immunodeficiency virus 1; experiment: Antiviral activity against HIV1 3B infected in human MT4 cells assessed as protection against virus-induced cytopathogenicity by MTT assay; format: functional, organism-based; conditions: Human immunodeficiency virus 1, 3B
Coxsackievirus B5 = experiment: Antiviral activity against Human coxsackievirus B5 ATCC VR-29 infected in African green monkey Vero 76 cells assessed as reduction of virus-plaque formation after 3 days by crystal violet staining; format: functional, organism-based; conditions: Enterovirus B, ATCC VR-29, Vero, 72 h; outline: as §4
[16] = tested on: Staphylococcus epidermidis; experiment: Antimicrobial activity against Staphylococcus epidermidis ATCC 12228 after 18 hrs by twofold serial microdilution method; format: functional; conditions: ATCC 12228, 18 h
Micrococcus luteus [17] = experiment: Antimicrobial activity against Micrococcus luteus ATCC 10240 at 400 ug after 18 hrs by disc-diffusion method; format: functional; conditions: ATCC 10240, 18 h, read-out: IZ; outline: as §2
[18] = Cytotoxicity against BHK cells assessed as cell viability after 48 to 96 hrs by MTT assay; format: cell-based, Mesocricetus auratus; conditions: hamster
Staphylococcus aureus [19] = experiment: Antimicrobial activity against Staphylococcus aureus ATCC 6538 after 18 hrs by twofold serial microdilution method; format: functional; conditions: ATCC 6538, 18 h
[20] = tested on: Mammalian orthoreovirus 1; experiment: Antiviral activity against Reovirus type-1 ATCC VR-214 infected in BHK cells assessed as protection against virus-induced cytopathogenicity after 3 to 4 days by MTT assay; format: functional, cell-based; conditions: Mammalian orthoreovirus 1, ATCC VR-214, BHK; outline: as §3
[21] = tested on: Vesicular stomatitis virus; experiment: Antiviral activity against Vesicular stomatitis virus ATCC VR 1540 infected in African green monkey Vero 76 cells assessed as reduction of virus-plaque formation after 2 days by crystal violet staining; format: functional, organism-based; conditions: ATCC VR 1540, Vero, 48 h
Staphylococcus aureus [22] = experiment: Antimicrobial activity against Staphylococcus aureus ATCC 25923 after 18 hrs by twofold serial microdilution method; format: functional; conditions: ATCC 25923, 18 h
[23] = tested on: Staphylococcus epidermidis; experiment: Antimicrobial activity against Staphylococcus epidermidis ATCC 35984 at 400 ug after 18 hrs by disc-diffusion method; format: functional; conditions: ATCC 35984, 18 h, read-out: IZ; outline: as §2
CCRF-SB = experiment: Cytotoxicity against human CCRF-SB cells after 96 hrs by MTT assay; format: functional; outline: as §1
Vaccinia virus = experiment: Antiviral activity against Human Vaccinia virus ATCC VR-1549 infected in African green monkey Vero 76 cells assessed as reduction of virus-plaque formation after 3 days by crystal violet staining; format: functional, organism-based; conditions: Orthopoxvirus vaccinia, ATCC VR-1549, Vero, 72 h
Staphylococcus aureus [24] = experiment: Antimicrobial activity against Staphylococcus aureus ATCC 29213 at 400 ug after 18 hrs by disc-diffusion method; format: functional; conditions: ATCC 29213, 18 h, read-out: IZ; outline: as §2
Proteus vulgaris = experiment: Antimicrobial activity against Proteus vulgaris NCTC 4635 at 400 ug after 18 hrs by disc-diffusion method; format: functional; outline: as §2

`N#Cc1ccc(NC(=S)Nc2cccc(C(F)(F)F)c2)cc1` showed a CC50 [1] of 7 µM, a CC50 (WIL2-NS) of 9.2 µM and a zone of inhibition at 400 µg/disc (Staphylococcus aureus [2]) of 20 mm. For the same compound, the zone of inhibition at 400 µg/disc (Micrococcus luteus [3]) was 18 mm, the “inhibition zone (IZ)” value (Enterococcus faecalis) was “inactive” and the EC50 [4] was over 10 µM. For the same compound, the EC50 (Human alphaherpesvirus 1) was over 10 µM, the MIC (Staphylococcus aureus [5]) was 128 µg/mL (≈ 398 µM) and the zone of inhibition at 400 µg/disc (Bacillus subtilis) was 19 mm. For the same compound, the zone of inhibition at 400 µg/disc [6] was 18 mm, the zone of inhibition at 400 µg/disc (Staphylococcus aureus [7]) was 22 mm and the “inhibition zone (IZ)” value (Enterococcus hirae) was “inactive”. The zone of inhibition at 400 µg/disc (Bacillus cereus) was 19 mm, the CC50 [8] was 10 µM and the zone of inhibition at 400 µg/disc (Staphylococcus aureus [9]) was 19 mm. It also gave an MIC (Staphylococcus aureus [10]) of 64 µg/mL (≈ 199 µM), an MIC [11] of over 100 µg/mL and a CC50 (CCRF-CEM) of 8.7 µM. For the same compound, the MIC [12] was 64 µg/mL (≈ 199 µM), the MIC [13] was over 100 µg/mL and the EC50 (Yellow fever virus) was over 9.5 µM. The CC50 [14] was 10 µM, the EC50 (Poliovirus 1) was over 10 µM and the EC50 [15] was over 7 µM. It also gave an EC50 (Coxsackievirus B5) of over 10 µM, an MIC [16] of 64 µg/mL (≈ 199 µM) and a zone of inhibition at 400 µg/disc (Micrococcus luteus [17]) of 16 mm. The CC50 [18] was 9.5 µM, the MIC (Staphylococcus aureus [19]) was 64 µg/mL (≈ 199 µM) and the EC50 [20] was over 9.5 µM. For the same compound, the EC50 [21] was over 10 µM, the MIC (Staphylococcus aureus [22]) was 64 µg/mL (≈ 199 µM) and the zone of inhibition at 400 µg/disc [23] was 20 mm. The CC50 (CCRF-SB) was 8.3 µM, the EC50 (Vaccinia virus) was over 10 µM and the zone of inhibition at 400 µg/disc (Staphylococcus aureus [24]) was 18 mm. For the same compound, the “inhibition zone (IZ)” value (Proteus vulgaris) was “inactive”.

For `O=[N+]([O-])c1ccc(NC(=S)Nc2cccc(C(F)(F)F)c2)cc1`, the CC50 [1] was 9.2 µM, the CC50 (WIL2-NS) was 9.4 µM and the zone of inhibition at 400 µg/disc (Staphylococcus aureus [2]) was 16 mm. For the same compound, the zone of inhibition at 400 µg/disc (Micrococcus luteus [3]) was 13 mm, the “inhibition zone (IZ)” value (Enterococcus faecalis) was “inactive” and the EC50 [4] was over 10 µM. The EC50 (Human alphaherpesvirus 1) was over 10 µM, the MIC (Staphylococcus aureus [5]) was 128 µg/mL (≈ 375 µM) and the zone of inhibition at 400 µg/disc (Bacillus subtilis) was 15 mm. The zone of inhibition at 400 µg/disc [6] was 13 mm, the zone of inhibition at 400 µg/disc (Staphylococcus aureus [7]) was 15 mm and the zone of inhibition at 400 µg/disc (Enterococcus hirae; ATCC 10541, 18 h, read-out: IZ) was 13 mm. The zone of inhibition at 400 µg/disc (Bacillus cereus) was 15 mm, the CC50 [8] was 10 µM and the zone of inhibition at 400 µg/disc (Staphylococcus aureus [9]) was 20 mm. The MIC (Staphylococcus aureus [10]) was 64 µg/mL (≈ 188 µM), the MIC [11] was 50 µg/mL (≈ 146 µM) and the CC50 (CCRF-CEM) was 8.7 µM. It also gave an MIC [12] of 64 µg/mL (≈ 188 µM), an MIC [13] of over 100 µg/mL and an EC50 (Yellow fever virus) of over 9.5 µM. For the same compound, the CC50 [14] was 10 µM, the EC50 (Poliovirus 1) was over 10 µM and the EC50 [15] was over 9.2 µM. It also gave an EC50 (Coxsackievirus B5) of over 10 µM, an MIC [16] of 64 µg/mL (≈ 188 µM) and a zone of inhibition at 400 µg/disc (Micrococcus luteus [17]) of 13 mm. The CC50 [18] was 9.5 µM, the MIC (Staphylococcus aureus [19]) was 64 µg/mL (≈ 188 µM) and the EC50 [20] was over 9.5 µM. The EC50 [21] was over 10 µM, the MIC (Staphylococcus aureus [22]) was 128 µg/mL (≈ 375 µM) and the zone of inhibition at 400 µg/disc [23] was 12 mm. For the same compound, the CC50 (CCRF-SB) was 8.2 µM, the EC50 (Vaccinia virus) was over 10 µM and the zone of inhibition at 400 µg/disc (Staphylococcus aureus [24]) was 16 mm. The “inhibition zone (IZ)” value (Proteus vulgaris) was “inactive”.
